Screening results: PubChem, several laboratories
Sampled rows, rich in hits. Any-hit rate of the full collection: about 2.4%.
JMJD2C inh = inhibitors of GASC-1 histone demethylase, primary screen, biochemical, fluorescence, DELFIA europium | AID 2099, 2009 | Lysine-specific demethylase 4C (Homo sapiens), Q9H3R0 | inhibition, % at 2.35 µM | hit rate 0.069% among 330,000 | GST-JMJD2C(1-420) H3K9me3 demethylation;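 active = more than half of a compound's replicate wells show inhibition beyond 50%, single wells judged on their own value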;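 also: signal counts dimethyl H3K9 product captured on neutravidin plate; 0% = median of DMSO wells and 100% = 0.3 times that DMSO median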
T cruzi inh = inhibitors of intracellular T. cruzi growth, primary screen, luminescence, NIH3T3 host cells | hit rate 1.4% among 300,000 | inhibition, % (concentration not given with the values) | T. cruzi beta-gal in NIH3T3, 90 h;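 active = mean inhibition across valid replicates above about 55%, limit read from the data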;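 also: signal also drops with host cell toxicity which is not excluded here; 0% = plate median of DMSO wells and 100% = zero luminescence signal; higher percent means less beta-gal luminescence so fewer parasites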
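compound dosing = single 50 nL compound addition per well in DMSO | material = NIH/3T3 host cells with β-galactosidase reporter T. cruzi | input = 5,000 host fibroblasts per well | timing = ≥90 h infection period, 3 h prior cell attachment | read-out basis = percent inhibition of parasite-derived β-gal signal | detection = GalScreen β-gal luminescence, detergent lysis, 60 min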
Cardio protect = cardioprotection against H2O2-induced cell death, primary screen, uHTS, H9c2 cells, ATPLite luminescence; protection from H2O2 cell death, % at 20 µM; hit rate 0.63% among 360,000; H9c2 cardiomyocytes, H2O2 injury protection, 2 h;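 active = compounds giving at least 50% protection of heart cells from peroxide-induced death in the single-dose screen, raw or plate-pattern-corrected value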;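 also: 0% = DMSO wells with peroxide and 100% = DMSO wells without peroxide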
p-CIP stab down = p/CIP-EGFP fusion destabilizers, primary screen, fluorescence, F442A cells; hit rate 0.01% among 290,000; AID 1984, 2009; 16 h; decrease of EGFP signal, % at 10 µM; Q05BA5;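 active = EGFP signal decrease of at least 30% at 10 µM or well 3 SD below plate mean, unless failing retest; inactive = the rest, including hits failing retest or dose response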
Target sequence (Q05BA5 1-1403): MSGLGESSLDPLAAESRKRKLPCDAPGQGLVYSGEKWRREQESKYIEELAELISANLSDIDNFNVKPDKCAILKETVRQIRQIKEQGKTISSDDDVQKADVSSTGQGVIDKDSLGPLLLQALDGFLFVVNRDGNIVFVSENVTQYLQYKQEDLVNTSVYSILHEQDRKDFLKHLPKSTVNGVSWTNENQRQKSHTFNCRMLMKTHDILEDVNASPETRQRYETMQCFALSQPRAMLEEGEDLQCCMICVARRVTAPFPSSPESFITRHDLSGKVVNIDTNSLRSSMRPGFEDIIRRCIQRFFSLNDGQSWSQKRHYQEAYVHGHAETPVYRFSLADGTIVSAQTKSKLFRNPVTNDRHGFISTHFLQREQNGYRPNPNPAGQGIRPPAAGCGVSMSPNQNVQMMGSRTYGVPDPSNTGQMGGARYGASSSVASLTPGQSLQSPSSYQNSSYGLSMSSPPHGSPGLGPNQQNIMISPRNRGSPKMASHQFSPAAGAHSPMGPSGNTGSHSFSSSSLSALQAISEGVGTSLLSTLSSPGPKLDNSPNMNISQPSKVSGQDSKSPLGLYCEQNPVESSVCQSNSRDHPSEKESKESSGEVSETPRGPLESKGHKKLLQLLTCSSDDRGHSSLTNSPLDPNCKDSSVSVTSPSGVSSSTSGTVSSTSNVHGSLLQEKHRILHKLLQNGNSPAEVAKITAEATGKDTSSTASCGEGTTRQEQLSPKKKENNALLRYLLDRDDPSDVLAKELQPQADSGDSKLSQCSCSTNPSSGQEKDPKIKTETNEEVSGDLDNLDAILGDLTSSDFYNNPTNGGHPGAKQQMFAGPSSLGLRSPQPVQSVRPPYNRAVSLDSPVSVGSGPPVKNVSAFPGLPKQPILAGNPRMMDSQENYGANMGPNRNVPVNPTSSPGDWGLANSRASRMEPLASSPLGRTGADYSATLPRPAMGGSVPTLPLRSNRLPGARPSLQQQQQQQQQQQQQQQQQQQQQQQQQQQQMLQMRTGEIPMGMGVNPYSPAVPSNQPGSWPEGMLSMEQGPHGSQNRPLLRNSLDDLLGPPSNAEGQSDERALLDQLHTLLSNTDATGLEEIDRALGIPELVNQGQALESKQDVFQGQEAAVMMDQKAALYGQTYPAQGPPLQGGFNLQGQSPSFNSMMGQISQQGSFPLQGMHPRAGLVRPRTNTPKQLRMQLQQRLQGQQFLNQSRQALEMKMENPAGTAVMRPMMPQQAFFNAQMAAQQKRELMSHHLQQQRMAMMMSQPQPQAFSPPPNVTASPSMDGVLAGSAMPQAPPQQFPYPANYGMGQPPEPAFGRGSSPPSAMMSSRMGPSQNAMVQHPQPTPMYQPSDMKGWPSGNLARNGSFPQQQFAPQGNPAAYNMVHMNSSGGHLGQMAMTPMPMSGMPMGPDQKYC
CTSL1 counter = Fasciola hepatica cathepsin L1 inhibitors, primary screen, counter-screen for PFM18AAP inhibitor project, biochemical, QFRET, fluorogenic peptide substrate; hit rate 0.49% among 300,000; inhibition, % at 5.96 µM; recombinant F. hepatica cathepsin L1, Z-Leu-Arg-MCA fluorescence;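 active = inhibition above the mean of all tested compounds plus 3 SD, set per screening campaign, cut at about 17% in these data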;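 also: 0% = plate median of test compound wells and 100% = 1 µM Z-Phe-Ala-diazomethylketone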
PP5 primary = PP5 phosphatase inhibitors, primary screen, biochemical, fluorescence. hit rate 0.18% among 320,000. purified PP5c, OMFP substrate fluorescence. inhibition, % at 6.7 µM. Serine/threonine-protein phosphatase 5 (Homo sapiens), P53041;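 active = inhibition above the campaign's mean inhibition across all tested compounds plus 3 SD, cut at about 9.5% in these data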;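 also: 0% = DMSO only and 100% = 100 µM cantharidin control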
* = called active by the depositor.

Results for COc1cccc(/C=N/NC(=O)CSc2ccccc2C)c1OC ?
JMJD2C inh: 1; T cruzi inh: -7; Cardio protect: -3; p-CIP stab down: -4; CTSL1 counter: -1; PP5 primary: 1

Results for CN(C)C(=O)C1C2NC(=S)N(c3cccc(Cl)c3)C1(C)Oc1ccc(Cl)cc12 (stereo not drawn) ?
JMJD2C inh: -18; T cruzi inh: -9; Cardio protect: 56*; p-CIP stab down: 8; CTSL1 counter: 6; PP5 primary: 2

What do the screens show for `O=C(/C=C/c1ccccc1)c1ccc2c(c1)OCCCCO2`?
JMJD2C inh: -6; T cruzi inh: -21; Cardio protect: -22; p-CIP stab down: -6; CTSL1 counter: 4; PP5 primary: 1

What do the screens show for `C#CCOCCOCCOCCNc1nc(N2CCN(C(=O)C([C@@H](C)CC)n3cc(C(N)COC(=O)C(F)(F)F)nn3)CC2)nc(N2CCN(C(=O)[C@H](CCCCN)n3cc(C(N)[C@H](C)CC)nn3)CC2)n1` (stereo partly drawn)?
JMJD2C inh: 16; T cruzi inh: -24; CTSL1 counter: 31*; PP5 primary: 2

What do the screens show for `CN(C)C(C(=O)NC1CCCCC1)c1ccc(Cl)cc1` (stereo not drawn)?
JMJD2C inh: 10; T cruzi inh: -2; Cardio protect: 5; p-CIP stab down: 9; CTSL1 counter: 0; PP5 primary: 1

Results for NC(N)=N/N=C/c1ccccc1 ?
JMJD2C inh: -1; T cruzi inh: 62*; Cardio protect: 2; p-CIP stab down: -8; CTSL1 counter: -2; PP5 primary: 0

What do the screens show for `O=Cc1s/c(=N\S(=O)(=O)c2ccccc2)n(CCCCl)c1Cl`?
JMJD2C inh: -11; T cruzi inh: 81*; Cardio protect: -33; p-CIP stab down: -16

Results for COc1ccc(NC(=O)C2(C)Cc3c(-c4cccc(C(F)(F)F)c4)ccnc3O2)cn1 (stereo not drawn) ?
Cardio protect: 8

What do the screens show for `CN(C)S(=O)(=O)c1cc(C(=O)Nc2ccccc2C(=O)NC2CC2)ccc1Cl`?
Cardio protect: 0; PP5 primary: 2

How did CC(=O)Nc1ccc(NC(=O)Cn2nc(C(=O)Nc3ccc(C)cc3)ccc2=O)cc1 do in these assays?
JMJD2C inh: 13; T cruzi inh: -9; Cardio protect: 6; p-CIP stab down: 6; CTSL1 counter: 47*; PP5 primary: 2

How did CN(C)CCCN(C(=O)c1ccc(N2C(=O)CCC2=O)cc1)c1nc2c(F)cccc2s1 do in these assays?
JMJD2C inh: 8; T cruzi inh: 57*; Cardio protect: 3; p-CIP stab down: 3; CTSL1 counter: -1; PP5 primary: 2

How did CCOc1cc(/C=N/NC(=O)Cn2nc([N+](=O)[O-])cc2C)cc(Br)c1OCc1ccccc1C do in these assays?
JMJD2C inh: -4; T cruzi inh: 57*; Cardio protect: -10; p-CIP stab down: -23; CTSL1 counter: 0; PP5 primary: 1

Results for Cc1ccc(N(CC(=O)N2CCN(C3CCCCC3)CC2)S(=O)(=O)c2cccnc2)cc1 ?
Cardio protect: 4; p-CIP stab down: -22; CTSL1 counter: 18*; PP5 primary: 1

What do the screens show for `COc1ccc(C2CC(c3ccccc3)=NN2C(=O)COC(=O)c2cccc(S(=O)(=O)N(C)C)c2)cc1` (stereo not drawn)?
JMJD2C inh: -23; T cruzi inh: 20; Cardio protect: -2; p-CIP stab down: 1; CTSL1 counter: 1; PP5 primary: 5

How did O=S(=O)(Nc1cccc(Br)c1)c1cccc2nsnc12 do in these assays?
JMJD2C inh: -7; T cruzi inh: -1; Cardio protect: 8; p-CIP stab down: -1; CTSL1 counter: 0; PP5 primary: 0

How did CC(=O)Nc1cccc(NC(=O)c2cc(-c3cccnc3)nc3ccc(Cl)cc23)c1 do in these assays?
JMJD2C inh: 11; T cruzi inh: 26; Cardio protect: 65*; p-CIP stab down: 2; CTSL1 counter: -7; PP5 primary: 3
